Molecules are shown by their SMILES.

One may read the IC50 as the concentration that inhibits the measured activity by half.

The target in experiment [1] is Potassium-transporting ATPase (Sus scrofa, UniProt P19156). The experiment in a line: Inhibition of purified H+/K+ ATPase at pH 7.4 as released inorganic phosphate from ATP using hog stomach gastric membrane vesicles. An outline of the steps:
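Gastric membrane vesicles from hog stomach were prepared by differential and zonal density gradient centrifugation. Activity was read as inorganic phosphate released from ATP at pH 7.4. Protein was measured by the Bradford method against a gammaglobulin standard.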

For experiment [2], the target named is Potassium-transporting ATPase alpha chain 1/subunit beta (Oryctolagus cuniculus). The experiment in a line: Inhibition of H+/K+ ATPase as reduced acid formation in rabbit gastric glands.

Sequence of Potassium-transporting ATPase (P19156 whole entry, looked up): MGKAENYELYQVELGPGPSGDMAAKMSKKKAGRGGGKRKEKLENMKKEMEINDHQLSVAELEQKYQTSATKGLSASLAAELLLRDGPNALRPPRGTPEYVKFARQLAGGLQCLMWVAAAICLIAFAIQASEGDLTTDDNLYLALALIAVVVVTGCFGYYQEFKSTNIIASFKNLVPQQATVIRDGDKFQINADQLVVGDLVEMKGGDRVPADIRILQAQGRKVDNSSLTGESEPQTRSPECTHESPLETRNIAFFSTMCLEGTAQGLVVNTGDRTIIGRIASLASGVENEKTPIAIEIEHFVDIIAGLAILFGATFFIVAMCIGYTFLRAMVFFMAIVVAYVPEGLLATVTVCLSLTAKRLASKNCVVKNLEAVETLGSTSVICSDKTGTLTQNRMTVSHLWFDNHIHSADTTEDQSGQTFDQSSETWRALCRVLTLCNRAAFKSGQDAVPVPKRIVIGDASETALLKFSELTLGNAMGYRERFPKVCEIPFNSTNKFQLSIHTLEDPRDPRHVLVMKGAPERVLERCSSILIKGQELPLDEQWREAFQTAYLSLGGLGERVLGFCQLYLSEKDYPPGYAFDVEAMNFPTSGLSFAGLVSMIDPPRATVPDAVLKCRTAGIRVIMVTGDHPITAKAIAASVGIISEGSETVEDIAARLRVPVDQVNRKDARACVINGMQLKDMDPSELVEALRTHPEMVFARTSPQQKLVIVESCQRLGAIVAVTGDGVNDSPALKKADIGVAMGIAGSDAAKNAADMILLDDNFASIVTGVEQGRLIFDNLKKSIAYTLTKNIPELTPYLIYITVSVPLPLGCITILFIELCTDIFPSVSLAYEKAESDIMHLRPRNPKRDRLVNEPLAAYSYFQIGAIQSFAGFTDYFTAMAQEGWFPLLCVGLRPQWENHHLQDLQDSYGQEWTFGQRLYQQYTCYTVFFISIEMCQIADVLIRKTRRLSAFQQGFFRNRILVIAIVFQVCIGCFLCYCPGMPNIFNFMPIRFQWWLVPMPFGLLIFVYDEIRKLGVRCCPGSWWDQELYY

As for `Cc1nc2c(C/C=C/c3ccccc3)cccn2c1CC#N`, the IC50 in experiment [1] stood at 206 µM; in experiment [2] it was 442 µM.

Take `Cc1nc2c(OCc3ccccc3)nccn2c1N`: in experiment [1], the IC50 was 178 µM.
